Data taken from ChEMBL document CHEMBL5260822, “Structure-based design and synthesis of 2,4-diaminopyrimidines as EGFR L858R/T790M selective inhibitors for NSCLC” (Eur J Med Chem, 2017).
Calls of active or inactive are those of the source. The calls are words filed in the database; no cut-off is given here.

Legend:
[1] = biological target: T1, Epidermal growth factor receptor (Homo sapiens, UniProt P00533); experiment: Inhibition of wild type EGFR (unknown origin) expressed in baculovirus expression system by ELISA
T1 sequence (P00533 whole entry): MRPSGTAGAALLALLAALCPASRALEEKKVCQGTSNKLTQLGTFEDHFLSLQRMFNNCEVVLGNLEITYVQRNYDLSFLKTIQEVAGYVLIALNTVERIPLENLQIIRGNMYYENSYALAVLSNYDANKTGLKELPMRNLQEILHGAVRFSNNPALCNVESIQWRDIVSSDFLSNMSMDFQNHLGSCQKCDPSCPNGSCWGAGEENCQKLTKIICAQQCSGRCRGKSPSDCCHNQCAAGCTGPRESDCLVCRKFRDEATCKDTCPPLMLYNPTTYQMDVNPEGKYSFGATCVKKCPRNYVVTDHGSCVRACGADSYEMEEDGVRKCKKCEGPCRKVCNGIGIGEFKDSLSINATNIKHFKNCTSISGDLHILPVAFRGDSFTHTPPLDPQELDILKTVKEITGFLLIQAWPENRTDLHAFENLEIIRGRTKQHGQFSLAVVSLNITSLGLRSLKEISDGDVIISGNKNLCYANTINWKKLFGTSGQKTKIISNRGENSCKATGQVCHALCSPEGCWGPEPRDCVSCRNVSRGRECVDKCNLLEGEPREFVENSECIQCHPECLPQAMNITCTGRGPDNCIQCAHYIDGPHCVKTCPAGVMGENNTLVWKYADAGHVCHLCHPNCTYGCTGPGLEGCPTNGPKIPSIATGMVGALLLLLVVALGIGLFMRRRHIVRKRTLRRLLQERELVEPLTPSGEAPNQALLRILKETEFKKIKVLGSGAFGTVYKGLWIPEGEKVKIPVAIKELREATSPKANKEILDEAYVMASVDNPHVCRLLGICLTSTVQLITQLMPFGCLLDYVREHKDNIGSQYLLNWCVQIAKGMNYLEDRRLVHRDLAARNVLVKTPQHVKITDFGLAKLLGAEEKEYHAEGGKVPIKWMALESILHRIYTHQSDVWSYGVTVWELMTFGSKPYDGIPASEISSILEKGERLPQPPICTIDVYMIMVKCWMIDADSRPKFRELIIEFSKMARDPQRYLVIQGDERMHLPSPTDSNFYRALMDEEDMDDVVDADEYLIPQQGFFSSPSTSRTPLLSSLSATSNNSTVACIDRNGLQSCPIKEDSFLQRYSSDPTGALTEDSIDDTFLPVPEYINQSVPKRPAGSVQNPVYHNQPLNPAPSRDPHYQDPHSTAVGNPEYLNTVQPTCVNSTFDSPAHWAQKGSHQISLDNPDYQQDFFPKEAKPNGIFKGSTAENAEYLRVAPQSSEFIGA

[2] = biological target: Tyrosine-protein kinase JAK2 (Homo sapiens) (UniProt O60674); experiment: Inhibition of JAK2 (unknown origin) at 1000 nM by DiscoverX KINOMEscan assay
Tyrosine-protein kinase JAK2 (Homo sapiens), sequence (O60674 whole entry): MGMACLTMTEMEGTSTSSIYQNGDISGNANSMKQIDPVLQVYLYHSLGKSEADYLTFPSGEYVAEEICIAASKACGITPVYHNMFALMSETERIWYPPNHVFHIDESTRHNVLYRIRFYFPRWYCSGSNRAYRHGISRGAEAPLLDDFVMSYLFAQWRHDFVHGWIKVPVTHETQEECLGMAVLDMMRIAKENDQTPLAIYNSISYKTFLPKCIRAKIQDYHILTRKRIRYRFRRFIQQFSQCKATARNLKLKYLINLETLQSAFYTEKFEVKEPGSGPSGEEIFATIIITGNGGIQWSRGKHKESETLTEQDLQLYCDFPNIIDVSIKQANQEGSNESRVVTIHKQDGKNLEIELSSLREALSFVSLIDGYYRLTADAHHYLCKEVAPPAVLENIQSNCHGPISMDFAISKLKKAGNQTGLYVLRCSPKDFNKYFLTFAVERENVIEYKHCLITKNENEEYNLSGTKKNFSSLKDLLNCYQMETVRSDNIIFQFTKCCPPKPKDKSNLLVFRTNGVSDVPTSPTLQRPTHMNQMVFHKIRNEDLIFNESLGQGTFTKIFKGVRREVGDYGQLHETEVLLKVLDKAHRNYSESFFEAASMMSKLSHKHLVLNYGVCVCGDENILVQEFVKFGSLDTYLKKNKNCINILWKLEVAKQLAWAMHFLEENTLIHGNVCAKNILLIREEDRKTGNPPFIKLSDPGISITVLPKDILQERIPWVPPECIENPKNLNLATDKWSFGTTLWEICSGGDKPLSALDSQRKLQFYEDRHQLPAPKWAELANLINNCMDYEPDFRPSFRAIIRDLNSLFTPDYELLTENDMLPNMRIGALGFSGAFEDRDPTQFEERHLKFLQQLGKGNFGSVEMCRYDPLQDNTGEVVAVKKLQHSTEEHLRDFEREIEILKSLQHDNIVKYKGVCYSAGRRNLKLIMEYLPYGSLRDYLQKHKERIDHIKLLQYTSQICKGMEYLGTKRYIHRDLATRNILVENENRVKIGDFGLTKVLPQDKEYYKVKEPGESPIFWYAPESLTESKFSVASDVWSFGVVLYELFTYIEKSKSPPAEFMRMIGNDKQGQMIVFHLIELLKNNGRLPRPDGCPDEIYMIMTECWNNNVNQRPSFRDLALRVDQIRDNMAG

[3] = Toxicity in BALB/c nude mouse xenografted with human NCI-H1975 cells harboring EGFR L858R/T790M mutant assessed as morphological changes in heart at 15 to 30 mg/kg, po for 18 days by hematoxylin and eosin staining based microscopic analysis; assay type: organism-based; conditions: in vivo, 432 h, dose 15-30 mg/kg, time 18 day
How it was run: (§1)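 H1975 subcutaneous xenografts were grown in female BALB/cA nu/nu mice (n = 6 per group), dosed at 15 or 30 mg/kg/day for 18 days or with vehicle. At the end the mice were sacrificed. Heart, kidney and liver were harvested, processed and stained with hematoxylin and eosin for routine histological examination.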

[4] = Toxicity in BALB/c nude mouse xenografted with human NCI-H1975 cells harboring EGFR L858R/T790M mutant assessed as morphological changes in kidney at 15 to 30 mg/kg, po for 18 days by hematoxylin and eosin staining based microscopic analysis; assay type: organism-based; conditions: in vivo, 432 h, dose 15-30 mg/kg, time 18 day; how it was run: as §1
[5] = Toxicity in BALB/c nude mouse xenografted with human NCI-H1975 cells harboring EGFR L858R/T790M mutant assessed as morphological changes in liver at 15 to 30 mg/kg, po for 18 days by hematoxylin and eosin staining based microscopic analysis; assay type: organism-based; conditions: in vivo, 432 h, dose 15-30 mg/kg, time 18 day; how it was run: as §1
[6] = biological target: Epidermal growth factor receptor (Homo sapiens, UniProt P00533, L858R/T790M); experiment: Inhibition of EGFR L858R/T790M mutant (unknown origin) expressed in baculovirus expression system by ELISA
[7] = test system: NCI-H1975; experiment: Antiproliferative activity against human NCI-H1975 cells harboring EGFR L858R/T790M double mutant assessed as inhibition of cell proliferation incubated for 72 hrs by sulforhodamine B colorimetric assay; assay type: functional, cell-based; conditions: NCI-H1975, 72 h
[8] = test system: NCI-H1975; experiment: Inhibition of Erk signalling in EGF-stimulated human NCI-H1975 cells harboring EGFR L858R/T790M double mutant assessed as decrease in p-ERK level at 0.1 to 100 nM and measured after 2 hrs by Western blot analysis; assay type: cell-based; conditions: dose 0.1-100 nM
How it was run: (§2)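 Cells treated with compound for 2 h, then stimulated with EGF for 15 min and lysed. Lysates cleared at 12,000 × g (10 min, 4 °C), protein measured by Bradford assay, and equal amounts run on 8% SDS-PAGE and blotted to nitrocellulose. Probed for p-EGFR (Y1068), EGFR, p-ERK (T202/Y204), ERK, with tubulin or GAPDH as loading controls.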

[9] = test system: NCI-H1975; experiment: Antitumor activity against human NCI-H1975 cells harboring EGFR L858R/T790M mutant xenografted in BALB/c nude mouse assessed as tumor growth inhibition at 15 mg/kg, po for 18 days; assay type: functional; conditions: NCI-H1975, 432 h, time 18 day, read-out: TGI
How it was run: (§3)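 H1975 cells (1 × 10^6 in 0.1 mL PBS) injected subcutaneously into the right flank of female nude mice. At mean tumor volume of about 100 mm3 (roughly 18 days), mice randomized, n = 6 per group, and dosed once daily for 18 days against a vehicle group. Tumor volume (0.5 × L × W²) measured every 2–3 days; tumors weighed at sacrifice. Data given as mean ± SEM.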

[10] = test system: NCI-H1975; experiment: Antitumor activity against human NCI-H1975 cells harboring EGFR L858R/T790M mutant xenografted in BALB/c nude mouse assessed as tumor cell proliferation at 15 to 30 mg/kg, po for 18 days by Ki-67 staining based immunohistochemical analysis; assay type: functional, organism-based; conditions: dose 15-30 mg/kg, time 18.0 day
How it was run: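 H1975 xenograft tumors from nude mice (n = 6/group, daily dosing 18 days) were harvested, fixed in 10% formalin, paraffin-embedded and cut into 5 µm sections. Sections deparaffinized and incubated with primary anti-Ki-67 antibody at room temperature; immunoreactivity visualized with DAB.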

[11] = test system: A-431; experiment: Antiproliferative activity against human A-431 cells harboring wild type EGFR assessed as inhibition of cell proliferation incubated for 72 hrs by sulforhodamine B colorimetric assay; assay type: functional, cell-based; conditions: A-431, 72 h
[12] = AUC (0 to infinity) in Sprague-Dawley rat at 10 mg/kg, po and measured after 24 hrs by LC-MS/MS analysis; assay type: ADME, organism-based; set-up: dose 10 mg/kg, time 24 hrs, route po; conditions: in vivo
How it was run: (§4)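 Male Sprague–Dawley rats (190–220 g) dosed by oral gavage at 10 mg/kg in 5% DMSO / 95% HP-β-CD aqueous solution (20%); iv reference arm at 1 mg/kg. Blood sampled at 0.25, 0.5, 1, 2, 4, 6, 8 and 24 h, centrifuged (8000 × g, 6 min), and plasma quantified by LC–MS/MS.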

[13] = test system: NCI-H1975; experiment: Antitumor activity against human NCI-H1975 cells harboring EGFR L858R/T790M mutant xenografted in BALB/c nude mouse assessed as tumor growth inhibition at 30 mg/kg, po for 18 days; assay type: functional; conditions: NCI-H1975, 432 h, time 18 day, read-out: TGI; how it was run: as §3
[14] = test system: NCI-H1975; experiment: Inhibition of Akt signalling in EGF-stimulated human NCI-H1975 cells harboring EGFR L858R/T790M double mutant assessed as […] at 0.1 to 100 nM and measured after 2 hrs by Western blot analysis; assay type: cell-based; conditions: dose 0.1-100 nM
[15] = test system: Epidermal growth factor receptor (Homo sapiens), P00533 [L858R,T790M]; experiment: Inhibition of EGFR phosphorylation in EGF-stimulated human NCI-H1975 cells harboring EGFR L858R/T790M double mutant at 0.1 to 100 nM and measured after 2 hrs by Western blot analysis; assay type: cell-based; conditions: dose 0.1-100 nM; how it was run: as §2
Epidermal growth factor receptor (Homo sapiens), P00533 [L858R,T790M], sequence (P00533 whole entry T790M/L858R, looked up): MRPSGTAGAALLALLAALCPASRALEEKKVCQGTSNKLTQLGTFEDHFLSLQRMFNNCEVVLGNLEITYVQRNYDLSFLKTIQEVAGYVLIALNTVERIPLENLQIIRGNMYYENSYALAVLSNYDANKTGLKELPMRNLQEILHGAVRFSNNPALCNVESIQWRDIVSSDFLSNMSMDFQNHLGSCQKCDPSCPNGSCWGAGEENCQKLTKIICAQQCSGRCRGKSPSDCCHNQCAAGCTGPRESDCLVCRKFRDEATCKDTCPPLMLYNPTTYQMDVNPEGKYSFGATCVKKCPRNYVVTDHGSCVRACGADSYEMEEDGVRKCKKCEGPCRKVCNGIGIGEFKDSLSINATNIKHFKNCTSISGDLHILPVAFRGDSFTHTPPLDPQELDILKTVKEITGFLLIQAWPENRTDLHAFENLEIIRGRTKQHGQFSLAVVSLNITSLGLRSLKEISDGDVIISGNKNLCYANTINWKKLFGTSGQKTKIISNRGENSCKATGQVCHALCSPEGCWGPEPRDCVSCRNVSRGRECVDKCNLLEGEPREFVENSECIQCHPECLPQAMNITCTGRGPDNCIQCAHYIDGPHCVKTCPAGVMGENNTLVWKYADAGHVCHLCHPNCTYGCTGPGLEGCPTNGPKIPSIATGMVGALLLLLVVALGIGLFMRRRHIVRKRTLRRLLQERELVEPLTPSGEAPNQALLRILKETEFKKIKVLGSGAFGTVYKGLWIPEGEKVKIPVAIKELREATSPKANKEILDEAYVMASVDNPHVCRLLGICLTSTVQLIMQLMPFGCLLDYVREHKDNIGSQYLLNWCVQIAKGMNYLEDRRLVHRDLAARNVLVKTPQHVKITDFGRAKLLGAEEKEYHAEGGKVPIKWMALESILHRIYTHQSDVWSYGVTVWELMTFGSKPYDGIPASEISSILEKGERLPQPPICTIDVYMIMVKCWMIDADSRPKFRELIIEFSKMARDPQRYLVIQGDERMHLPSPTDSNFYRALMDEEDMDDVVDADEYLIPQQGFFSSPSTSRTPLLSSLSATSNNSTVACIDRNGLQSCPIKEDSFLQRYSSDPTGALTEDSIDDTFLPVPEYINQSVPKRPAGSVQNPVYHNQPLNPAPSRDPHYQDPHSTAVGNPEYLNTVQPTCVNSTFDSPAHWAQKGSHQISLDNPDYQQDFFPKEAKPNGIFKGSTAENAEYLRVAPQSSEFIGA

[16] = biological target: T1, Epidermal growth factor receptor; experiment: Inhibition of EGFR phosphorylation in EGF-stimulated human A-431 cells harboring wild type EGFR at 100 nM and measured after 2 hrs by Western blot analysis; assay type: cell-based; how it was run: as §2
[17] = biological target: Focal adhesion kinase 1 (Homo sapiens) (UniProt Q05397); experiment: Inhibition of FAK (unknown origin) at 1000 nM by DiscoverX KINOMEscan assay
Focal adhesion kinase 1 (Homo sapiens), sequence (Q05397 2-1052 limits assumed): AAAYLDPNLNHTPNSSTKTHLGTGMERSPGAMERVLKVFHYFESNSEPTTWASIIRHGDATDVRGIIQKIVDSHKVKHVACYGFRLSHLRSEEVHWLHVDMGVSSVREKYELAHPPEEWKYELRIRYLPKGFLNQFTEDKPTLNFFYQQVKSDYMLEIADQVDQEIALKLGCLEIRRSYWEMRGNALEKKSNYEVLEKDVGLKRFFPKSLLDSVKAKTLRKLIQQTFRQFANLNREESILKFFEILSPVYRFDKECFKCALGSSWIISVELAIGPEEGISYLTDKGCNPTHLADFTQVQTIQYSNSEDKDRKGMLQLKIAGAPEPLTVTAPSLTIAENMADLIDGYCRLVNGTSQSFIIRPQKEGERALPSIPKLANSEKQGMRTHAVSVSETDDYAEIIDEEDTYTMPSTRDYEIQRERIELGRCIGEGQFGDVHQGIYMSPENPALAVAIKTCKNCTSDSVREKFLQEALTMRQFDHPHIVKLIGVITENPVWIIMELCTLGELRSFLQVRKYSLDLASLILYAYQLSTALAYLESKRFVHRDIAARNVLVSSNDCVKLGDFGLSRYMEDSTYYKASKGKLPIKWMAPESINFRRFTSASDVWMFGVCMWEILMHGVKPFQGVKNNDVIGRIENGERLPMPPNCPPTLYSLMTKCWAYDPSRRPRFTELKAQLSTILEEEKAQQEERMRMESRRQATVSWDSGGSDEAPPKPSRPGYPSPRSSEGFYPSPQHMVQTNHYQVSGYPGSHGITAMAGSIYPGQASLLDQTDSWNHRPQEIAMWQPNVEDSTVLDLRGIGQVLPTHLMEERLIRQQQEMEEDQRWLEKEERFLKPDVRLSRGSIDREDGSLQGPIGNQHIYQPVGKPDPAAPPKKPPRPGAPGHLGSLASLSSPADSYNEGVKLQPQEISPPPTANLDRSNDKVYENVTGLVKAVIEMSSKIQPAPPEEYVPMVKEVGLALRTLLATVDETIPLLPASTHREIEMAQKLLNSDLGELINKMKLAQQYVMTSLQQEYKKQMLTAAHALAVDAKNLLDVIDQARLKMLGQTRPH

[18] = biological target: Tyrosine-protein kinase BTK (Homo sapiens) (UniProt Q06187); experiment: Inhibition of BTK (unknown origin) at 1000 nM by DiscoverX KINOMEscan assay
[19] = Clearance in Sprague-Dawley rat at 1 mg/kg, iv and measured after 24 hrs by LC-MS/MS analysis; assay type: ADME, organism-based; conditions: in vivo
[20] = biological target: Insulin receptor (Homo sapiens) (UniProt P06213); experiment: Inhibition of INSR (unknown origin) at 1000 nM by DiscoverX KINOMEscan assay
[21] = test system: Epidermal growth factor receptor (Homo sapiens), P00533 [L858R,T790M]; conditions: NCI-H1975, dose 10.0 nM, time 2.0 hrs
[22] = AUC (0 to infinity) in Sprague-Dawley rat at 1 mg/kg, iv and measured after 24 hrs by LC-MS/MS analysis; assay type: ADME, organism-based; set-up: time 24 hrs, dose 1 mg/kg, route iv; conditions: in vivo
[23] = Cmax in Sprague-Dawley rat at 10 mg/kg, po and measured after 24 hrs by LC-MS/MS analysis; assay type: ADME, organism-based; set-up: dose 10 mg/kg, time 24 hrs, route po; conditions: in vivo; how it was run: as §4
[24] = Half life in Sprague-Dawley rat at 10 mg/kg, po and measured after 24 hrs by LC-MS/MS analysis; assay type: ADME, organism-based; conditions: in vivo; how it was run: as §4
[25] = Oral bioavailability in Sprague-Dawley rat at 10 mg/kg and measured after 24 hrs by LC-MS/MS analysis; assay type: ADME, organism-based; conditions: in vivo; how it was run: as §4
[26] = Half life in Sprague-Dawley rat at 1 mg/kg, iv and measured after 24 hrs by LC-MS/MS analysis; assay type: ADME, organism-based; conditions: in vivo
[27] = Toxicity in BALB/c nude mouse xenografted with human NCI-H1975 cells harboring EGFR L858R/T790M mutant assessed as body weight loss at 15 to 30 mg/kg, po for 18 days; assay type: organism-based; conditions: in vivo, 432 h, dose 15-30 mg/kg, time 18 day
How it was run: (§5)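 Female BALB/cA nu/nu mice were given 1 × 10^6 H1975 cells in 0.1 mL PBS subcutaneously in the right flank. At an average tumour volume of 100 mm3 (about 18 days post-implantation) they were randomised, n = 6 per group. Groups received 15 or 30 mg/kg/day for 18 consecutive days or vehicle. Mice were kept at constant room temperature, 12/12-h light/dark, with standard diet and water ad lib.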

[28] = Cmax in Sprague-Dawley rat at 1 mg/kg, iv and measured after 24 hrs by LC-MS/MS analysis; assay type: ADME, organism-based; set-up: dose 1 mg/kg, time 24 hrs, route iv; conditions: in vivo
[29] = Volume of distribution at steady state in Sprague-Dawley rat at 1 mg/kg, iv and measured after 24 hrs by LC-MS/MS analysis; assay type: ADME, organism-based; conditions: in vivo, read-out: Vdss
[30] = Toxicity in BALB/c nude mouse xenografted with human NCI-H1975 cells harboring EGFR L858R/T790M mutant assessed as mortality at 15 to 30 mg/kg, po for 18 days; assay type: organism-based; conditions: in vivo, 432 h, dose 15-30 mg/kg, time 18 day; how it was run: as §5
[31] = test system: Epidermal growth factor receptor (Homo sapiens), P00533 [L858R,T790M]; experiment: In vivo inhibition of EGFR in BALB/c nude mouse xenografted with human NCI-H1975 cells harboring EGFR L858R/T790M mutant assessed as decrease in phosphorylated-EGFR level at 15 to 30 mg/kg, po for 18 days by western blot analysis; assay type: functional, organism-based; conditions: dose 15-30 mg/kg, time 18.0 day

## C=CC(=O)Nc1cc(Nc2ncc(Br)c(Nc3ccc4c(c3)CCC4)n2)c(OC)cc1N1CCN(C)CC1
[1]
  IC50: 203 nM
[2]
  inhibition: Active
[3]
  Activity: Non-Toxic
[4]
  Activity: Non-Toxic
[5]
  Activity: Non-Toxic
[6]
  IC50: 3.2 nM
[7]
  IC50: 276 nM
[8]
  inhibition: Dose-Dependent Effect
[9]
  inhibition in vivo at 15 mg/kg: 61%
[10]
  Activity: Active
[11]
  IC50: 2600 nM
[12]
  AUC: 35.58 ng·h/mL
[13]
  inhibition in vivo at 30 mg/kg: 77%
[14]
  inhibition: Dose-Dependent Effect
[15]
  inhibition: Dose-Dependent Effect
[16]
  inhibition: inactive
[17]
  inhibition: Active
[18]
  inhibition: Active
[19]
  clearance: 15.9 mL/min/kg
[20]
  inhibition: Active
[21]
  inhibition: Active
[22]
  AUC: 1052 ng·h/mL
[23]
  Cmax: 452 ng/mL
[24]
  half-life: 3.54 h
[25]
  F: 35.58%
[26]
  half-life: 5.17 h
[27]
  Activity: Non-Toxic
[28]
  Cmax: 407 ng/mL
[29]
  Vd: 4.83 L/kg
[30]
  Activity: Non-Toxic
[31]
  inhibition: Active
